In ChEMBL document CHEMBL1157145, “Cytotoxic activity of proflavine diureas: synthesis, antitumor, evaluation and DNA binding properties of 1',1''-(acridin-3,6-diyl)-3',3''-dialkyldiureas” (Bioorg Med Chem, 2008) one finds Activity, IC50 and K data, which are given here for 2 compounds.

Calls of active or inactive are those of the source. No cut-off for these calls is given here.

The test system of assay [1] is HCT-116. Briefly: Cytotoxicity against human HCT116 cells after 72 hrs by MTT assay. The assay is classed as functional, cell-based. A general note: Tetrazolium dyes change colour on reduction, which living cells bring about.
Assay [2] deals with HCT-116. Briefly: Induction of apoptosis in human HCT116 cells at 10 uM after 24 hrs. The assay is classed as functional. In a few lines: (§1)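 After 24 or 48 h of drug exposure, all cells were collected, combining trypsinised adherent cells with floating cells from the medium. Cells (1 × 10^6) were fixed in cold 70% ethanol overnight at −20 °C and stained with DAPI (10 µg/mL) for 30 min in the dark at RT. Under fluorescence microscopy, 300 cells per sample were scored, with condensed or fragmented nuclei counted as apoptotic.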

The subject of assay [3] is HeLa. Briefly: Cell cycle arrest in human HeLa cells assessed as accumulation at S phase at 24 uM after 24 hrs. Type of assay: functional. In a few lines:
(§2)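 Cells seeded at 8 · 10^5 per 60 mm dish, allowed to settle 24 h (37 °C, 5% CO2), then exposed to the drug for 24 or 48 h. Adherent plus floating cells (5 · 10^5) were fixed in cold 70% ethanol at −20 °C overnight, treated with RNase A (100 µg/mL) and stained with propidium iodide (20 µg/mL) in Vindelov's solution for 30 min at RT. Flow cytometry used 488 nm excitation, FL-2 at 585 ± 21 nm, and histograms were modelled for G0/G1, S and G2/M fractions.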

Assay [4] relates to HeLa. Briefly: Cell cycle arrest in human HeLa cells assessed as accumulation at S phase at 24 uM after 48 hrs. The assay is classed as functional. The method, boiled down: as §2
Assay [5] deals with HCT-116. Nature of the assay: Cell cycle arrest in human HCT116 cells assessed as accumulation at G2/M phase at 10 uM after 24 hrs. Type of assay: functional. The method, boiled down:
as §2

Assay [6] deals with HCT-116. Nature of the assay: Antiproliferative activity against human HCT116 cells assessed as increase of floating cells in total cell population at 10 uM after 48 hrs. The assay is classed as functional. The method, boiled down: (§3)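 Cells seeded (8 · 10^5 per 60 mm dish), allowed to settle 24 h at 37 °C, 5% CO2, then treated with a single concentration for 24 or 48 h. Adherent and floating cells counted by Coulter counter. Total cell number given as % of untreated control; floating cells as % of total cell number.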

Assay [7] has as its system HeLa. Nature of the assay: Antiproliferative activity against human HeLa cells assessed as decrease in total cell population at 24 uM after 24 hrs. The assay is classed as functional. Further details: scale not given: the % may be the effect or the level left. In a few lines:
as §3

In assay [8] the test system is HCT-116. Nature of the assay: Antiproliferative activity against human HCT116 cells assessed as decrease in total cell population at 10 uM after 48 hrs. Further details: scale not given: the % may be the effect or the level left. The assay is classed as functional. The method, boiled down:
as §3

Assay [9] concerns HCT-116. Briefly: Cell cycle arrest in human HCT116 cells assessed as accumulation at S phase at 10 uM after 48 hrs. The assay is classed as functional. In a few lines:
as §2

In assay [10] the test system is HeLa. Nature of the assay: Cell cycle arrest in human HeLa cells assessed as accumulation at G2/M phase at 24 uM after 48 hrs. The assay is classed as functional. The method, boiled down:
as §2

For assay [11], the system named is HCT-116. Nature of the assay: Cell cycle arrest in human HCT116 cells assessed as accumulation at G0/G1 phase at 10 uM after 48 hrs. The assay is classed as functional. The method, boiled down:
(§4)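 Adherent plus floating cells (5 · 10^5) collected 24 or 48 h after treatment, fixed in cold 70% ethanol at −20 °C overnight, washed in PBS. RNase A (100 µg/mL) and propidium iodide (20 µg/mL) in Vindelov's solution, 30 min at RT. Flow cytometry with 488 nm excitation, emission 585 ± 21 nm; % cells per cycle phase from DNA content histograms.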

For assay [12], the system named is HCT-116. Briefly: Antiproliferative activity against human HCT116 cells assessed as decrease in total cell population at 10 uM after 24 hrs. Type of assay: functional. Further details: scale not given: the % may be the effect or the level left. In a few lines: as §3
Assay [13] relates to HCT-116. Nature of the assay: Cytotoxicity against human HCT116 cells after 48 hrs by MTT assay. Type of assay: functional, cell-based. To be noted: HCT-116, 48 h.
For assay [14], the system named is HeLa. Nature of the assay: Induction of apoptosis in human HeLa cells at 24 uM after 48 hrs. The assay is classed as functional. In a few lines:
as §1

Assay [15] relates to DNA. Briefly: Binding affinity to calf thymus DNA at 50 uM by circular dichroism spectrophotometric titration. The assay is classed as nucleic-acid assay. To be noted: Bos taurus. Background: Circular dichroism is the unequal absorption of left and right circularly polarised light.
In assay [16] the test system is HCT-116. Nature of the assay: Antiproliferative activity against human HCT116 cells assessed as increase of floating cells in total cell population at 10 uM after 24 hrs. Type of assay: functional. In a few lines:
as §3

Assay [17] concerns HeLa. Briefly: Cell cycle arrest in human HeLa cells assessed as accumulation at G0/G1 phase at 24 uM after 24 hrs. The assay is classed as functional. The method, boiled down:
as §2

Assay [18] concerns HeLa. Briefly: Cytotoxicity against human HeLa cells after 48 hrs by MTT assay. The assay is classed as functional, cell-based.
Assay [19] deals with HCT-116. Nature of the assay: Cell cycle arrest in human HCT116 cells assessed as accumulation at G0/G1 phase at 10 uM after 24 hrs. The assay is classed as functional. In a few lines:
as §4

Assay [20] concerns DNA. Nature of the assay: Binding affinity to calf thymus DNA at 4 uM by fluorescence spectrophotometric titration. Type of assay: nucleic-acid assay. To be noted: Bos taurus. The method, boiled down: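 ctDNA sonicated in TE buffer, concentration taken from A260 and given in base pairs. Compound (4 µM) in 0.01 M Tris, pH 7.4, 25 °C titrated with ctDNA (0–55 µM bp) until spectra stopped changing. Excitation 424 nm, slit widths 10 nm; binding constant derived from the change in emission.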

Assay [21] has as its system HeLa. Nature of the assay: Cytotoxicity against human HeLa cells after 72 hrs by MTT assay. Type of assay: functional, cell-based.
In assay [22] the test system is HeLa. Nature of the assay: Antiproliferative activity against human HeLa cells assessed as increase of floating cells in total cell population at 24 uM after 24 hrs. The assay is classed as functional. The method, boiled down:
as §3

Assay [23] relates to HeLa. Briefly: Cell cycle arrest in human HeLa cells assessed as accumulation at G2/M phase at 24 uM after 24 hrs. The assay is classed as functional. In a few lines: as §2
Assay [24] has as its system HeLa. Briefly: Cell cycle arrest in human HeLa cells assessed as accumulation at G0/G1 phase at 24 uM after 48 hrs. The assay is classed as functional. The method, boiled down:
as §2

Assay [25] concerns HCT-116. Briefly: Cell cycle arrest in human HCT116 cells assessed as accumulation at G2/M phase at 10 uM after 48 hrs. Type of assay: functional. The method, boiled down: as §2
For assay [26], the system named is HeLa. Nature of the assay: Induction of apoptosis in human HeLa cells at 24 uM after 24 hrs. The assay is classed as functional. In a few lines:
as §1

Assay [27] deals with HCT-116. Briefly: Cell cycle arrest in human HCT116 cells assessed as accumulation at S phase at 10 uM after 24 hrs. Type of assay: functional. The method, boiled down: as §2
The test system of assay [28] is HCT-116. Briefly: Induction of apoptosis in human HCT116 cells at 10 uM after 48 hrs. Type of assay: functional. The method, boiled down:
as §1

In the assay with HCT-116 [1], `CC(C)C1=Cc2ccc3c(c2C(=O)C1=O)CCCC3(C)C` [MILTIRONE] came in with an Activity of 12.39 µM.

For orientation: IC50 means the concentration needed to halve the response being measured. For the compound `CCCNC(=O)Nc1ccc2cc3ccc(NC(=O)NCCC)cc3nc2c1.Cl`, the Activity is listed as 2.22% with HCT-116 [2]; 24.12% in the assay on HeLa [3]; 17.12% in the assay on HeLa [4]; 19.14% with HCT-116 [5]; 4.34% in the assay with HCT-116 [6]; 91.36% in the assay on HeLa [7]. Also, the Activity with HeLa [7] (in the assay text read “after 48 hrs” for “after 24 hrs”) turned out to be 89.95%; in the assay with HCT-116 [8] it was 71.3%; in the assay on HCT-116 [9], 27.16%; in the assay with HeLa [10] it was 10.06%; in the assay with HCT-116 [11], 57.74%; with HCT-116 [12] it was 86.16%. Also, the Activity with HeLa [14] was 1%; in the assay with HCT-116 [16], 5.48%; in the assay with HeLa [17], 62.48%; in the assay on HCT-116 [19], 45.07%; in the assay with HeLa [22], 3.84%; with HeLa [23], 13.4%. Also, the Activity stood at 72.81% in the assay with HeLa [24]; 15.11% with HCT-116 [25]; 0.89% in the assay on HeLa [26]; 35.8% with HCT-116 [27]; 2.89% in the assay with HCT-116 [28]. For the same compound, the IC50 in the assay on HCT-116 [13] was 10.3 µM; in the assay on HeLa [18], 23.9 µM; with HeLa [21] it was 29.3 µM; in the assay on HCT-116 [1] (Homo sapiens, HCT-116, 72 h), 61.5 µM. The outcome in the assay on DNA [15] was Active. In addition, the K in the assay on DNA [20] worked out at 3.8 ×10⁵ /M.
